Measured values reported in ChEMBL document CHEMBL1124846, “Synthesis, antiproliferative, and antiviral activity of certain 4-substituted and 4,5-disubstituted 7-[(1,3-dihydroxy-2-propoxy)methyl]pyrrolo[2,3-d]pyrimidines” (J Med Chem, 1990).
pIC50: −log10 of the molar value.

Assays:
[1] = test system: Mus musculus; experiment: Compound was evaluated for percent mortality of mice inoculated with murine cytomegalovirus at a concentration of 1.9 mg/kg at 48 h; assay type: organism-based; design: dose 1.9 mg/kg; conditions: in vivo
Outline: (§1)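 Three-week-old female Swiss Webster mice inoculated ip with 2×10^5 PFU MCMV Smith strain. Groups of 15 dosed ip twice daily for 5 days, starting 6, 24 or 48 h post-inoculation. Held 21 days with daily mortality checks. Final mortality and mean day of death (dying animals) computed. Mortality versus placebo by Fisher Exact Test, MDD by Mann–Whitney U-rank test.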

[2] = test system: Mus musculus; experiment: Compound was evaluated for 15 mice treated ip twice daily for 5 days at a dose of 50 mg/kg at 48 hr followed (MCMV) virus inoculation; assay type: functional; conditions: route intraperitoneal; outline: as §1
[3] = test system: Mus musculus; experiment: Compound was evaluated for percent mortality of mice inoculated with murine cytomegalovirus at a concentration of 5.6 mg/kg at 24 h; assay type: ADME, organism-based; design: dose 5.6 mg/kg; conditions: in vivo
Outline: (§2)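 Three-week-old female Swiss Webster mice infected ip with 2×10^5 PFU MCMV Smith strain; groups of 15 given drug ip twice daily for 5 days, starting 6, 24 or 48 h after inoculation. Toxicity controls received drug without virus. Mortality followed daily for 21 days; final mortality compared with placebo by Fisher Exact Test.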

[4] = test system: Mus musculus; experiment: Compound was evaluated for 15 mice treated ip twice daily for 5 days at a dose of 1.9 mg/kg at 48 hr followed (MCMV) virus inoculation; assay type: functional; conditions: route intraperitoneal; outline: as §1
[5] = test system: Mus musculus; experiment: Compound was evaluated for mean day of death at 1.9 mg/kg at 6 h; assay type: functional; outline: as §1
[6] = test system: Mus musculus; experiment: Compound was evaluated for percent mortality of mice inoculated with murine cytomegalovirus at a concentration of 50 mg/kg at 48 h; assay type: ADME, organism-based; design: dose 50 mg/kg; conditions: in vivo; outline: as §2
[7] = organism: Homo sapiens; experiment: Inhibition of AD169 strain human cytomegalo virus (HCMV) in human foreskin fibroblasts cell lines was determined by plaque assay; assay type: functional, organism-based; conditions: Fibroblast
Outline: (§3)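 Plaque reduction used MCMV Smith in primary mouse embryo fibroblasts, HCMV AD169 in low-passage HFF, and HSV-1 E-377 and HSV-2 MS in MEF, rabbit kidney or HFF. IC50 was determined against untreated controls; two or more experiments.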

[8] = test system: Mus musculus; experiment: Compound was evaluated for mean day of death at 50 mg/kg at 24 h; assay type: functional; outline: as §1
[9] = test system: Mus musculus; experiment: Compound was evaluated for mean day of death at 16.7 mg/kg at 6 h; assay type: functional; outline: as §1
[10] = test system: Mus musculus; experiment: Compound was evaluated for 15 mice treated ip twice daily for 5 days at a dose of 16.7 mg/kg followed (MCMV) virus inoculation; assay type: functional; conditions: route intraperitoneal
[11] = test system: Mus musculus; experiment: Compound was evaluated for 15 mice treated ip twice daily for 5 days at a dose of 5.6 mg/kg at 48 hr followed (MCMV) virus inoculation; assay type: functional; conditions: route intraperitoneal; outline: as §1
[12] = Compound was evaluated for percent mortality of mice inoculated with murine cytomegalovirus at a concentration of 1.9 mg/kg; drug toxicity control; assay type: organism-based; design: dose 1.9 mg/kg; conditions: mouse, in vivo
Outline: (§4)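 Drug toxicity control: uninfected three-week-old female Swiss Webster mice, groups of 15, dosed ip twice daily for 5 days. Held 21 days with daily mortality checks. Final mortality and mean day of death for animals that died were calculated.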

[13] = test system: Mus musculus; experiment: Compound was evaluated for mean day of death at 5.6 mg/kg at 24 h; assay type: functional; outline: as §1
[14] = organism: Mus musculus; experiment: Inhibition of murine cytomegalo virus in mouse embryo fibroblasts cell lines was determined by plaque assay; assay type: functional, organism-based; conditions: Fibroblast; outline: as §3
[15] = Cytotoxicity of HCMV in human foreskin fibroblasts cells; assay type: functional, cell-based; conditions: Fibroblast
Outline: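 Visual cytotoxicity was scored in uninfected cells of the same host monolayers used for the plaque assays, on a 0 to 4+ scale at 35- and 60-fold magnification, at the time plaques were counted.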

[16] = Compound was evaluated for cytotoxic activity against BSC cells; assay type: functional, cell-based; conditions: Cercopithecidae
Outline: (§5)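 Visual cytotoxicity in uninfected areas of plaque-reduction cultures. HFF cells grown in MEM(E) + 10% FBS for HCMV (Towne) assays; BSC-1 cells for HSV-1 (S-148) assays. Drug in overlay medium. Cytopathology scored 0 to 4+ at 35- and 60-fold magnification on the staining day.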

[17] = test system: Mus musculus; experiment: Compound was evaluated for 15 mice treated ip twice daily for 5 days at a dose of 16.7 mg/kg at 48 hr followed (MCMV) virus inoculation; assay type: functional; conditions: route intraperitoneal; outline: as §1
[18] = Compound was evaluated for cytotoxic activity against HFF cells; assay type: functional, cell-based; conditions: Homo sapiens; outline: as §5
[19] = test system: Mus musculus; experiment: Compound was evaluated for mean day of death at 50 mg/kg at 48 h; assay type: functional; outline: as §1
[20] = test system: Mus musculus; experiment: Compound was evaluated for 15 mice treated ip twice daily for 5 days at a dose of 1.9 mg/kg at 24 hr followed (MCMV) virus inoculation; assay type: functional; conditions: route intraperitoneal; outline: as §1
[21] = Inhibition of herpes simplex virus type 1(HSV-1) in mouse embryo fibroblasts cell lines was determined by plaque assay; conditions: Fibroblast
[22] = Compound was evaluated for percent mortality of mice inoculated with murine cytomegalovirus at a concentration of 16.7 mg/kg; drug toxicity control; assay type: organism-based; design: dose 16.7 mg/kg; conditions: mouse, in vivo; outline: as §4
[23] = test system: Mus musculus; experiment: Compound was evaluated for mean day of death at 50 mg/kg at 6 h; assay type: functional; outline: as §1
[24] = test system: Mus musculus; experiment: Compound was evaluated for mean day of death at 5.6 mg/kg at 48 h; assay type: functional; outline: as §1
[25] = test system: Mus musculus; experiment: Compound was evaluated for 15 mice treated ip twice daily for 5 days at a dose of 16.7 mg/kg at 24 hr followed (MCMV) virus inoculation; assay type: functional; conditions: route intraperitoneal; outline: as §1
[26] = Inhibition of herpes simplex virus (HSV-2) in human foreskin fibroblasts cell lines was determined by plaque assay; conditions: Fibroblast
[27] = organism: Homo sapiens; experiment: Inhibition of human cytomegalo virus (HCMV) in human foreskin fibroblasts cell lines was determined by plaque assay; assay type: functional, organism-based; conditions: Fibroblast
Outline: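 HCMV Towne strain (plaque-purified P0) plaque reduction in HFF monolayers in MEM(E) with 10% FBS. Inoculum held about 50 PFU, with compound dissolved in the overlay medium. IC50 came from linear regression of percent inhibition against log concentration, with ganciclovir or acyclovir positive controls in every set; two to five experiments.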

[28] = test system: Mus musculus; experiment: Compound was evaluated for 15 mice treated ip twice daily for 5 days at a dose of 50 mg/kg at 24 h followed (MCMV) virus inoculation; assay type: functional; conditions: route intraperitoneal; outline: as §1
[29] = test system: Mus musculus; experiment: Compound was evaluated for mean day of death at 1.9 mg/kg at 24 h; assay type: functional; outline: as §1
[30] = test system: L1210; experiment: In vitro inhibition of L1210 cell growth.; assay type: functional, Mus musculus; design: concentration or dose not given beside the values
Outline: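 Murine L1210 leukemia cells in static suspension culture in Fischer's medium with compound for 4 days. Growth rate is the ratio of control to treated population doubling time; where the rate changed, the final rate was used. IC50 is the concentration giving 50% of control growth rate; single-concentration value at 100 μM.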

Nc1ncnc2c1c(Br)cn2COC(CO)CO
Mortality [1]: 67% | Activity [2]: 13 | Mortality [3]: 20% | Activity [4]: 10 | MDD [5]: 6.2 | Mortality [6]: 87% | pIC50 [7]: 6.22 | MDD [8]: 8.8 | MDD [9]: 8.7 | Activity [10]: 1 | Activity [11]: 6 | Mortality [12]: 0% | MDD [13]: 6.3 | pIC50 [14]: 7.52 | pIC50 [15]: < 4.00 | pIC50 [16]: < 4.00 | Activity [17]: 13 | pIC50 [18]: < 4.00 | MDD [19]: 7.5 | Activity [20]: 9 | pIC50 [21]: 5.72 | Mortality [22]: 7% | MDD [23]: 10.8 | MDD [24]: 5.5 | Activity [25]: 12 | pIC50 [26]: 6.52 | pIC50 [27]: 5.80 | Activity [28]: 14 | MDD [29]: 4.8 | Activity [30]: 0%
